Data set [1] can be described thus: Solubility at 0.1 N HCl. The conditions noted are these: read-out: S. Format: physicochemical.
Data set [2] can be described thus: Compound was evaluated for the distribution coefficient at pH 7.4. In kind it is physicochemical. The conditions noted are these: octanol/water.
Data set [3] has as its system Rattus norvegicus. Nature of the data set: Compound was evaluated for % reduction in plasma cholesterol in cholesterol fed rats at a dose of 25 mg/kg. In kind it is functional. The method in brief: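 Male Sprague-Dawley rats on a cholesterol-enriched diet. Dosing was either by gavage as a suspension in 1.5% carboxymethylcellulose/0.2% Tween-20 in water or in oleic acid, or given as a diet admixture. Result is % reduction in plasma cholesterol versus untreated controls given the same mode and vehicle. Significance threshold p < 0.05.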

Data set [4] can be described thus: Solubility at pH 4.0. Format: physicochemical. To be noted: buffer.
The species named for data set [5] is Rattus norvegicus. Nature of the data set: Percent change in total cholesterol in peanut oil (5.5%) - cholic acid (0.3%) - Cholesterol (1.5%) fed rates after a single dose. In kind it is functional. Summed up:
(§1)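 Male Sprague-Dawley rats (200-225 g), n=5-7/group, given a single oral dose at 4 p.m. as a suspension in 1.5% CMC/0.2% Tween-20 in water (50 mg/kg); controls received vehicle alone. The rats then had free access to chow with peanut oil, cholesterol and cholic acid. At 8 a.m. next day they were bled by cardiac puncture under ether, and serum total cholesterol was measured as % change versus controls (unpaired two-tailed t-test).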

Data set [6] is described as follows: Solubility at pH 7.4. In kind it is physicochemical. The conditions noted are these: buffer.
The test system of data set [7] is Rattus norvegicus. The data set is described as follows: Compound was evaluated in experiment 2 for Change in total cholesterol at 1 (mg/kg) dose; N/C denotes 'No change'. In kind it is functional, organism-based. Summed up: (§2)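 Chronic model in male Sprague-Dawley rats (200-225 g). Rats were fed chow with peanut oil 5.5%, cholesterol 1.5% and cholic acid ad libitum for 2 weeks. Test article was given by gavage once daily (morning) in the second week, as a CMC/Tween aqueous suspension. Blood was taken by cardiac puncture under ether 24 h after the last dose. Plasma total, HDL and nonHDL cholesterol were measured with an Abbott VP analyzer using dextran sulfate precipitation, reported as mg/dL and % change from control. Controls were cholesterol-fed rats and rats switched to chow in week 2.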

Data set [8] concerns Rattus norvegicus. The data set is described as follows: Compound was evaluated in experiment 2 for change in non High density lipoprotein at the doses at 1 (mg/kg) dose. In kind it is functional, organism-based. Summed up: as §2
The subject of data set [9] is Rattus norvegicus. The data set is described as follows: Compound was evaluated in experiment 2 for Change in total cholesterol at 30 (mg/kg) dose. Format: functional. Summed up: as §2
Data set [10] has as its system Rattus norvegicus. Nature of the data set: Compound was evaluated in experiment 2 for Total cholesterol at 10 (mg/kg) dose. Format: functional. The method in brief: as §2
Data set [11] deals with Rattus norvegicus. Nature of the data set: Compound was evaluated in experiment 2 for High density lipoproteins at 1 (mg/kg) dose. In kind it is functional. Summed up: as §2
The subject of data set [12] is Rattus norvegicus. The data set is described as follows: Compound was evaluated in experiment 2 for non High density lipoproteins at 3 (mg/kg) dose. In kind it is functional. The method in brief: (§3)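 Male Sprague-Dawley rats (200-225 g) were fed chow with peanut oil (5.5%), cholesterol (1.5%) and cholic acid (0.5%) ad libitum for 2 weeks. During week 2 they were gavaged daily each morning with compound in aqueous CMC/Tween suspension. Controls were fed the cholesterol diet for 2 weeks, or switched to chow for week 2. Rats were bled by cardiac puncture under ether 24 h post-dose. Plasma HDL-C was measured after dextran sulfate precipitation, along with nonHDL-C. Values are given in mg/dL and as % change from control.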

For data set [13], the system named is Rattus norvegicus. Nature of the data set: Compound was evaluated in experiment 2 for non High density lipoproteins at 10 (mg/kg) dose. Format: functional. The method in brief:
as §3

For data set [14], the system named is Rattus norvegicus. The data set is described as follows: Compound was evaluated in experiment 2 for Total cholesterol at 1 (mg/kg) dose. In kind it is functional. Summed up: as §2
The test system of data set [15] is Rattus norvegicus. The data set is described as follows: Compound was evaluated in experiment 2 for High density lipoproteins at 10 (mg/kg) dose. In kind it is functional. Summed up:
as §2

The species named for data set [16] is Rattus norvegicus. Nature of the data set: Percent change in total cholesterol in peanut oil (5.5%)-, cholic acid (0.3%)-, Cholesterol (1.5%)-fed rats after a single dose. Format: functional. The method in brief:
as §1

Data set [17] has as its system Rattus norvegicus. The data set is described as follows: Compound was evaluated in experiment 2 for High density lipoproteins at 30 (mg/kg) dose. Format: functional. The method in brief: as §2
Data set [18] has as its target T1, Acyl-CoA:cholesterol acyltransferase (Oryctolagus cuniculus, UniProt Q95214).
T1 sequence (Q95214 whole entry): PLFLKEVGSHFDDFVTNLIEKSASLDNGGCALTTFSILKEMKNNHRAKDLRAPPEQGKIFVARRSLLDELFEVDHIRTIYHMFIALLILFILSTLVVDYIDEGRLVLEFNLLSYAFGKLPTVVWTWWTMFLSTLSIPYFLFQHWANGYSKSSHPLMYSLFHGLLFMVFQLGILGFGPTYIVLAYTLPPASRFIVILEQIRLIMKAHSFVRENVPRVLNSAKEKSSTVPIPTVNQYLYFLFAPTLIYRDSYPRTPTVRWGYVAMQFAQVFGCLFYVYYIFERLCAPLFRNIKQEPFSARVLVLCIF
The data set is described as follows: Tested for in vitro inhibition against Acyl coenzyme A:cholesterol acyltransferase of intestinal microsomes in cholesterol-fed rabbits. Further details: species or system Microsome. Summed up:
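Microsomes were prepared from intestine of cholesterol-fed rabbits. ACAT activity was measured using [1-14C]oleoyl-CoA as substrate. Each determination was run in triplicate.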

Data set [19] has as its system Rattus norvegicus. Nature of the data set: Compound was evaluated in experiment 2 for Change in total cholesterol at 10 (mg/kg) dose. Format: functional. The method in brief:
as §2

Data set [20] deals with Rattus norvegicus. The data set is described as follows: Compound was evaluated in experiment 2 for non High density lipoproteins at 1 (mg/kg) dose. Format: functional. The method in brief:
as §3

Data set [21] relates to Rattus norvegicus. Nature of the data set: Compound was evaluated in experiment 2 for change in non High density lipoprotein at the doses at 3 (mg/kg) dose. In kind it is functional. The method in brief: as §2
Data set [22] relates to Rattus norvegicus. The data set is described as follows: Compound was evaluated in experiment 2 for Change in total cholesterol at 3 (mg/kg) dose. In kind it is functional. The method in brief:
as §2

The test system of data set [23] is Rattus norvegicus. Nature of the data set: Compound was evaluated in experiment 2 for Change in High density lipoproteins at 1 (mg/kg) dose. Format: functional. Summed up:
as §2

In data set [24] the test system is Rattus norvegicus. The data set is described as follows: Compound was evaluated in experiment 2 for non High density lipoproteins at 30 (mg/kg) dose. In kind it is functional. The method in brief:
as §3

Data set [25] relates to Rattus norvegicus. The data set is described as follows: Compound was evaluated in experiment 2 for Change in High density lipoproteins at 30 (mg/kg) dose. Format: functional. The method in brief: as §2
Data set [26] has as its system Rattus norvegicus. The data set is described as follows: Compound was evaluated in experiment 2 for change in non High density lipoprotein at the doses at 30 (mg/kg) dose. In kind it is functional. Summed up:
as §3

Data set [27] relates to Rattus norvegicus. Nature of the data set: Compound was evaluated in experiment 2 for High density lipoproteins at 3 (mg/kg) dose. Format: functional. Summed up: as §2
Data set [28] deals with Rattus norvegicus. The data set is described as follows: Compound was evaluated in experiment 2 for Change in High density lipoproteins at 10 (mg/kg) dose. Format: functional. The method in brief: as §2
The test system of data set [29] is Rattus norvegicus. The data set is described as follows: Compound was evaluated in experiment 2 for Total cholesterol at 30 (mg/kg) dose. In kind it is functional. Summed up: as §2
In data set [30] the test system is Rattus norvegicus. Nature of the data set: Compound was evaluated for the percentage change in total cholesterol in peanut oil (5.5%)-cholic acid (0.3%)-cholesterol (1.5%)-fed rat at 30 mg/kg. Format: functional.
Data set [31] concerns Rattus norvegicus. Nature of the data set: Compound was evaluated in experiment 2 for Total cholesterol at 3 (mg/kg) dose. Format: functional. The method in brief:
as §2

Data set [32] has as its system Rattus norvegicus. The data set is described as follows: Compound was evaluated in experiment 2 for Change in High density lipoproteins at 3 (mg/kg) dose. In kind it is functional. The method in brief:
as §2

Data set [33] deals with Rattus norvegicus. The data set is described as follows: Compound was evaluated in experiment 2 for change in non High density lipoprotein at the doses at 10 (mg/kg) dose. Format: functional. The method in brief:
as §2

For orientation: logD means lipophilicity at a set pH, counting ionised and neutral species. Read a low logD as lower lipophilicity. As to `CC(C)c1cccc(C(C)C)c1NC(=O)NCC1(c2ccccc2)CCCC1`, the solubility in [1], in [4] and in data set [6] was < 1 µg/mL in each case. The compound further yielded a logD in data set [2] of 5.16. The Reduction with Rattus norvegicus [3] stood at 59%. The “Delta TC” value in the data set filed under Rattus norvegicus [5] is -38%.
Turning to `CC(C)c1cccc(C(C)C)c1NC(=O)NCC1(c2cccc(CN(C)C)c2)CCCC1` [listing 1 of 2 here], the “Change TC” value in the data set with Rattus norvegicus [7] is “No change”. Moreover, the “Change non HDL-C” value in the data set with Rattus norvegicus [8] was “No change”.
The IC50 is the concentration that gives 50% inhibition. In data set [2], `CC(C)c1cccc(C(C)C)c1NC(=O)NCC1(c2cccc(CN(C)C)c2)CCCC1` [listing 2 of 2 here] showed a logD of 4.8. Moreover, the “Change TC” value in the data set with Rattus norvegicus [9] is -66%; with Rattus norvegicus [19] it was -33%; with Rattus norvegicus [22], -23%. Besides, the TC with Rattus norvegicus [10] is recorded as 200; in the data set with Rattus norvegicus [14], 292; with Rattus norvegicus [29], 101; in the data set with Rattus norvegicus [31], 229. Further, the HDL-C in the data set with Rattus norvegicus [11] worked out at 14; in the data set on Rattus norvegicus [15] it was 23; in the data set on Rattus norvegicus [17], 33; in the data set on Rattus norvegicus [27], 17. Moreover, the Non-HDL-C turned out to be 212 with Rattus norvegicus [12], 177 with Rattus norvegicus [13], 278 in the data set with Rattus norvegicus [20] and 68 in the data set with Rattus norvegicus [24]. Also, the “Delta TC” value is -22% in the data set filed under Rattus norvegicus [16] and -55% in the data set on Rattus norvegicus [30]. The compound also came in with an IC50 in [18] of 63 nM. The “Change non HDL-C” value with Rattus norvegicus [21] was -25%; with Rattus norvegicus [26] it was -76%; in the data set with Rattus norvegicus [33], -38%. Moreover, the “Change HDL -C” value worked out at 8% in the data set on Rattus norvegicus [23], 154% in the data set with Rattus norvegicus [25], 77% with Rattus norvegicus [28] and 31% in the data set with Rattus norvegicus [32].

The values are drawn from ChEMBL document CHEMBL1127826, “Inhibitors of acyl-CoA:cholesterol acyltransferase (ACAT). 7. Development of a series of substituted N-phenyl-N'-[(1-phenylcyclopentyl)methyl]ureas with enhanced hypocholesterolemic activity” (J Med Chem, 1994).
